Activity calls are given as the source filed them. The rule behind the calls is not given here.

The target in data set [1] is T1, 20S proteasome (Homo sapiens) (UniProt P49721+P20618+P28074+P28062+P28065+P28072+P25786+P25787+P25788+P25789+P28066+P60900+O14818+Q8TAA3+P40306+A5LHX3+P49720+P28070+Q99436). Briefly: Stimulation of human 20S proteasome assessed as increase in proteasome activity at 25 uM and measured upto 60 mins using FRET peptide as substrate by FRET assay relative to control. The settings on record: filed as activator. It is filed as protein-complex assay. The procedure, abridged: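 Purified 20S CP (5 nM) with 20 µM FRET peptide reporter in Tris-HCl (50 mM, pH 7.63), 2% DMSO, 25 µL. Controls were reporter alone and basal enzyme with DMSO, in triplicate. Read at 37 °C, ex 335/em 493 nm, every 2 min for 60 min. Rate taken as slope of linear portion.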

In data set [2] the target is T2, Proteasome Macropain subunit MB1 (Homo sapiens) (UniProt P28074).
T2 sequence (whole entry): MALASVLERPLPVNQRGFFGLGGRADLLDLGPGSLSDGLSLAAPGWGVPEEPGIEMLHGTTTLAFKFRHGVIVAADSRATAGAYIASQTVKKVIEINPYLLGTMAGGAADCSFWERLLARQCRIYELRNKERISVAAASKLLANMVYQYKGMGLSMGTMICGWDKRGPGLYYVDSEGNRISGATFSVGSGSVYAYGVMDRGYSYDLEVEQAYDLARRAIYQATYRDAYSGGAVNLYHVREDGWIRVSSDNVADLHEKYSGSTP
Briefly: Stimulation of human 20S proteasome beta 5 subunit in human HEK-293T cells assessed as increase in proteasome activity at 6.25 to 25 uM preincubated for 2 hrs followed by Me4BodipyFL-Ahx3Leu3VS proteasome probe addition and measured after 1 hrs by SDS-PAGE analysis. It is filed as cell-based. The settings on record: filed as activator, dose 6.25-25 µM. The procedure, abridged: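 Treated 2 h in fresh medium, DMSO control 0.5%, then 1 µM Me4BodipyFL-Ahx3Leu3VS probe added. Cells lysed in M-PER with protease inhibitors. 50 µg protein run on 4–15% SDS-PAGE, in-gel fluorescence scanned at 488 nm. Band densities quantified, triplicate.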

Another data set concerns HEK-293T. The experiment in a line: Cytotoxicity against human HEK-293T cells assessed as reduction in cell viability at 6.25 to 25 uM incubated for 24 hrs by CellTiter Glo viability assay. It is filed as toxicity, cell-based. The settings on record: dose 6.25-25 µM. The procedure, abridged:
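HEK-293T seeded at 5000 cells/well, attached overnight, medium refreshed. Compound in DMSO added in triplicate, 1% final DMSO, 24 h. Plate equilibrated to room temperature 30 min before CellTiter-Glo reagent, shaken 10 min, signal stabilized 10 min. Luminescence read.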
In general terms: In ATP-based viability assays light output follows the ATP content of the culture.

Data set [3] addresses T1, 20S proteasome (Homo sapiens). The experiment in a line: Activation of human 20S proteasome mediated degradation of alpha-synuclein assessed as amount of alpha-synuclein remaining at 25 uM and incubated for 2 hrs by Coomassie staining based SDS-PAGE analysis. It is filed as protein-complex assay. The settings on record: filed as activator. The procedure, abridged:
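Human 20S CP (5 nM final) with α-Syn monomer (400 ng) in Tris-HCl (50 mM, pH 7.6), 2% DMSO, 18 µL total, 2 h at 37 °C, triplicate. Mixed on ice before incubation. Stopped in SDS loading buffer at 95 °C 5 min. Run on 4–15% SDS-PAGE, Coomassie stained, band intensity normalized to α-Syn without 20S CP.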

For `CCCCCCCC/C=C\CCCCCCCC(=O)Nc1ccc(Cl)cc1`, the Activity in data set [1] was 144%.

`CCCCCCCC/C=C\CCCCCCCC(=O)Nc1ccc(Oc2ccccc2)cc1`: the Activity in data set [1] is 145%.

For the molecule `CCCCCCCC/C=C\CCCCCCCC(=O)NCc1ccccc1C`, the Activity in data set [1] was determined as 107%.

Consider `CCCCCCCC/C=C\CCCCCCCC(=O)N[C@H](C)c1ccccc1`, for which the Activity in data set [1] turned out to be 225%.

Turning to `CCCCCCCC/C=C\CCCCCCCC(=O)NCc1ccc(C(C)(C)C)cc1`, the Activity in data set [1] was determined as 106%.

For `CCCCCCCC/C=C\CCCCCCCC(=O)NCCC`, the result in data set [2] and in data set [3] was Active. Also, the Activity entry was “Toxic” in the data set on HEK-293T and 154% in data set [1].

Regarding `CCCCC/C=C\C/C=C\C/C=C\C/C=C\CCCC(=O)Nc1ccc(O)cc1`, the Activity entry in data set [2] (DDE = dose-dependent effect) was “Dde”; in the data set with HEK-293T, “Toxic”; in data set [1], 219%. Moreover, the outcome in data set [3] was Active.

On to `CCCCCCCC/C=C\CCCCCCCC(=O)NCc1ccc(C)cc1`, for which the Activity in data set [1] was 167%.

Turning to `CCCCCCCC/C=C\CCCCCCCC(=O)NCc1cccc(C)c1`, in data set [1], the Activity came to 183%.

Turning to `CCCCCCCC/C=C\CCCCCCCC(=O)Nc1ccc(C(C)(C)C)cc1`, the Activity in data set [1] was determined as 68%.

As to `CCCCCCCC/C=C\CCCCCCCC(=O)NC1CCCCC1`, the Activity in data set [1] was 204%.

On to `CCCCCCCC/C=C\CCCCCCCC(=O)NC1CCCC1`, for which the Activity in data set [1] came out at 218%.

On to `CCCCCCCC/C=C\CCCCCCCC(=O)N[C@@H](C)c1ccccc1`, for which, in data set [1], the Activity is 195%.

`CCCCCCCC/C=C\CCCCCCCC(=O)NCc1ccccc1`: the Activity in data set [1] was found to be 208%.

On to `CCCCCCCC/C=C\CCCCCCCC(=O)NCc1ccc(C(F)(F)F)cc1`, for which, in data set [1], the Activity turned out to be 92%.

Regarding `CCCCCCCC/C=C\CCCCCCCC(=O)NCc1ccc(Cl)cc1`, in data set [1], the Activity came to 138%.

Regarding `CCCCCCCC/C=C\CCCCCCCC(=O)NC1CCC1`, the Activity in data set [1] worked out at 202%.

Regarding `CCCCCCCC/C=C\CCCCCCCC(=O)Nc1ccccc1`, the Activity in data set [1] was 159%.

Regarding `CCCCCCCC/C=C\CCCCCCCC(=O)NCCCC`, the Activity in data set [1] was found to be 138%.

Regarding `CCCCCCCC/C=C\CCCCCCCC(=O)NCc1ccc(O)cc1`, the result in data set [2] and in data set [3] was Active. For the same molecule, the Activity entry was “Toxic” in the data set with HEK-293T and 361% in data set [1].

As for `CCCCCCCC/C=C\CCCCCCCC(=O)N[C@H]1CC[C@H](C)CC1`, the Activity in data set [1] worked out at 118%.

For `CCCCCCCC/C=C\CCCCCCCC(=O)Nc1ccc(O)cc1`, the Activity in data set [1] was determined as 247%.

As to `CCCCCCCC/C=C\CCCCCCCC(=O)NC1CCCCCCC1`, the Activity in data set [1] worked out at 148%.

For `CCCCCCCC/C=C\CCCCCCCC(=O)NCC(C)C`, in data set [1], the Activity amounted to 139%.

Take `CCCCCCCC/C=C\CCCCCCCC(=O)Nc1ccc(C(C)=O)cc1`: the result in data set [2] and in data set [3] was Active. The Activity result in the data set on HEK-293T was “Non-Toxic”; in data set [1] it was 241%.

With `CCCCCCCC/C=C\CCCCCCCC(=O)NCCCCC`, in data set [1], the Activity amounted to 124%.

In the case of `CCCCCCCC/C=C\CCCCCCCC(=O)NCc1ccc(OC)cc1`, the Activity in data set [1] came to 116%.

With `CCCCCCCC/C=C\CCCCCCCC(=O)NC`, the Activity in data set [1] was 132%.

Take `CCCCCCCC/C=C\CCCCCCCC(=O)NC1CCCCCC1`: the Activity in data set [1] is 136%.

The record behind these values is ChEMBL document CHEMBL5104206, “Oleic amide derivatives as small molecule stimulators of the human proteasome's core particle” (RSC Med Chem, 2022).
